Experimental data: ChEMBL document CHEMBL1122744, “2-Chloroethyl (methylsulfonyl)methanesulfonate and related (methylsulfonyl)methanesulfonates. Antineoplastic activity in vivo” (J Med Chem, 1984)

Tests used:
Mus musculus [1] = experiment: Median survival time of the treated control groups, in which there are no 30-day survivors at dose 100 mg/kg in exp2; assay type: functional
[2] = Ratio of median survival times for non-survivors at dose 50 mg/kg in exp1; assay type: functional; design: unit: %
Procedure, shortened: (§1)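 Mice were inoculated ip with 10^6 P388 leukemia cells on day 0. Groups of six (occasionally five) were dosed ip qd on days 1–5 with fresh suspensions; 30 mice served as untreated controls. Deaths were recorded daily up to day 60. T/C% compares the median survival of treated non-survivors (<60 days) with the control median. Medians used grouped data when there were no 30-day survivors, otherwise ungrouped data. t = toxic.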

Mus musculus [3] = experiment: Mortality by day 5 expressed as number of mice died to the total treated at dose 25 mg/kg in exp1; 0/6; assay type: ADME, organism-based; design: dose 25 mg/kg; settings: in vivo
Mus musculus [4] = experiment: Mortality by day 5 expressed as number of mice died to the total treated at dose 50 mg/kg in exp2; 0/6; assay type: ADME, organism-based; design: dose 50 mg/kg; settings: in vivo
Mus musculus [5] = experiment: Change in weight by day 5, obtained by subtracting treated groups of animals minus control groups of animals at dose 100 mg/kg in exp1.; assay type: functional
Procedure, shortened: (§2)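 Mice were inoculated ip with 10^6 P388 leukemia cells on day 0, when treated and control mice weighed 19–22 g. Treatment was given ip once daily on days 1–5, within about 5 min of preparing the solution or suspension. Groups of six (occasionally five) were treated, with 30 untreated inoculated mice as controls. The day-5 weight change is the mean treated change minus the mean control change.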

[6] = Median survival time of the treated control groups, in which there are no 30-day survivors at dose 50 mg/kg in exp2; assay type: functional
Mus musculus [7] = experiment: Mortality by day 5 expressed as number of mice died to the total treated at dose 200 mg/kg in exp1; 5/6; assay type: ADME, organism-based; design: dose 200 mg/kg; settings: in vivo
Mus musculus [8] = experiment: Change in weight by day 5, obtained by subtracting treated groups of animals minus control groups of animals at dose 100 mg/kg in exp2*-mortality was 5/6 by day 7; assay type: functional
Procedure, shortened: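 Mice were inoculated ip with 10^6 P388 leukemia cells on day 0 and weighed 19–22 g that day. Compound was given ip once daily on days 1–5, within about 5 min of preparing the solution or suspension, to groups of six (occasionally five). Thirty inoculated untreated mice served as controls. The value is the average weight change of treated mice minus that of controls on day 5.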

Mus musculus [9] = experiment: Median survival time of the untreated control groups, in which there are no 30-day survivors at dose 200 mg/kg in exp1; assay type: functional
Mus musculus [10] = experiment: Mortality by day 5 expressed as number of mice died to the total treated at dose 100 mg/kg in exp2; 2/6; assay type: ADME, organism-based; design: dose 100 mg/kg; settings: in vivo
Mus musculus [11] = experiment: Change in weight by day 5, obtained by subtracting treated groups of animals minus control groups of animals at dose 50 mg/kg in exp2; assay type: functional; procedure, shortened: as §2
Mus musculus [12] = experiment: Median survival time of the untreated control groups, in which there are no 30-day survivors at dose 100 mg/kg in exp1; assay type: functional
Mus musculus [13] = experiment: Mortality by day 5 expressed as number of mice died to the total treated at dose 100 mg/kg in exp1; 0/6; assay type: ADME, organism-based; design: dose 100 mg/kg; settings: in vivo
[14] = Ratio of median survival times for non-survivors at dose 12 mg/kg in exp2; assay type: functional; procedure, shortened: as §1
Mus musculus [15] = experiment: Change in weight by day 5, obtained by subtracting treated groups of animals minus control groups of animals at dose 50 mg/kg in exp1.; assay type: functional; procedure, shortened: as §2
Mus musculus [16] = experiment: Median survival time of the treated control groups, in which there are no 30-day survivors at dose 100 mg/kg in exp1; assay type: functional
[17] = Ratio of median survival times for non-survivors at dose 25 mg/kg in exp1; assay type: functional
[18] = Ratio of median survival times for non-survivors at dose 200 mg/kg in exp1; t= toxic; assay type: ADME, organism-based; design: dose 200 mg/kg; settings: in vivo; procedure, shortened: as §1
Mus musculus [19] = experiment: Change in weight by day 5, obtained by subtracting treated groups of animals minus control groups of animals at dose 200 mg/kg in exp1.; assay type: functional; procedure, shortened: as §2
[20] = (§3) Median survival time of the untreated control groups, in which there are no 30-day survivors at dose 50 mg/kg in exp1; assay type: functional
Mus musculus [21] = experiment: Change in weight by day 5, obtained by subtracting treated groups of animals minus control groups of animals at dose 12 mg/kg in exp2; assay type: functional; procedure, shortened: as §2
Mus musculus [22] = experiment: Median survival time of the untreated control groups, in which there are no 30-day survivors at dose 25 mg/kg in exp1; assay type: functional
[23] = Ratio of median survival times for non-survivors at dose 25 mg/kg in exp2; assay type: functional; procedure, shortened: as §1
Mus musculus [24] = experiment: Median survival time of the untreated control groups, in which there are no 30-day survivors at dose 12 mg/kg in exp2; assay type: functional
Mus musculus [25] = experiment: Median survival time of the treated control groups, in which there are no 30-day survivors at dose 12 mg/kg in exp2; assay type: functional
Mus musculus [26] = experiment: Mortality by day 5 expressed as number of mice died to the total treated at dose 12 mg/kg in exp2; 0/6; assay type: ADME, organism-based; design: dose 12 mg/kg; settings: in vivo
Mus musculus [27] = experiment: Mortality by day 5 expressed as number of mice died to the total treated at dose 50 mg/kg in exp1; 0/6; assay type: ADME, organism-based; design: dose 50 mg/kg; settings: in vivo
Mus musculus [28] = experiment: Ratio of number of 30-day survivors to the total treated mice at dose 100 mg/kg in exp2*-toxic; 1/6; assay type: ADME, organism-based; design: dose 100 mg/kg; settings: in vivo, 720 h
Mus musculus [29] = experiment: Median survival time of the treated control groups, in which there are no 30-day survivors at dose 25 mg/kg in exp1; assay type: functional
[30] = Ratio of median survival times for non-survivors at dose 100 mg/kg in exp1; assay type: functional; design: unit: %; procedure, shortened: as §1
Mus musculus [31] = experiment: Median survival time of the treated control groups, in which there are no 30-day survivors at dose 25 mg/kg in exp2; assay type: functional
[32] = Ratio of number of 60-day survivors to the total treated mice at dose 100 mg/kg in exp1; 0/6; assay type: functional
Mus musculus [33] = experiment: Change in weight by day 5, obtained by subtracting treated groups of animals minus control groups of animals at dose 25 mg/kg in exp1.; assay type: functional; procedure, shortened: as §2
Mus musculus [34] = experiment: Mortality by day 5 expressed as number of mice died to the total treated at dose 25 mg/kg in exp2; 0/6; assay type: ADME, organism-based; design: dose 25 mg/kg; settings: in vivo
Mus musculus [35] = experiment: Change in weight by day 5, obtained by subtracting treated groups of animals minus control groups of animals at dose 25 mg/kg in exp2; assay type: functional; procedure, shortened: as §2
Mus musculus [36] = experiment: Ratio of median survival times for non-survivors at dose 50 mg/kg in exp2; assay type: functional; procedure, shortened: as §1
[37] = Median survival time of the untreated control groups, in which there are no 30-day survivors at dose 25 mg/kg in exp2; assay type: functional
[38] = Ratio of number of 60-day survivors to the total treated mice at dose 100 mg/kg in exp2; 0/6; assay type: functional
[39] = (§4) Median survival time of the treated control groups, in which there are no 30-day survivors at dose 50 mg/kg in exp1; assay type: functional
[40] = Ratio of number of 30-day survivors to the total treated mice at dose 100 mg/kg in exp1; 1/6; assay type: functional
Mus musculus [41] = experiment: Median survival time of the untreated control groups, in which there are no 30-day survivors at dose 100 mg/kg in exp2; assay type: functional
[42] = Ratio of median survival times for non-survivors at dose 100 mg/kg in exp2; assay type: functional; procedure, shortened: as §1
Mus musculus [43] = experiment: as §3; assay type: functional
Mus musculus [44] = experiment: as §4; assay type: functional

CS(=O)(=O)CS(=O)(=O)OCCBr
Median survival time (Mus musculus [1]): 7 | Ratio [2]: 159 | Mortality (Mus musculus [3]): 0 | Mortality (Mus musculus [4]): 0 | Change in weight (Mus musculus [5]): -2.9 | Median survival time [6]: 18 | Mortality (Mus musculus [7]): 5 | Change in weight (Mus musculus [8]): -4.7 | Median survival time (Mus musculus [9]): 10.5 | Mortality (Mus musculus [10]): 2 | Change in weight (Mus musculus [11]): -1.8 | Median survival time (Mus musculus [12]): 10.5 | Mortality (Mus musculus [13]): 0 | Ratio [14]: 98 | Change in weight (Mus musculus [15]): -2.1 | Median survival time (Mus musculus [16]): 23.5 | Ratio [17]: 136 | Ratio [18]: Toxic | Change in weight (Mus musculus [19]): -5.4 | Median survival time [20]: 10.5 | Change in weight (Mus musculus [21]): 0.3 | Median survival time (Mus musculus [22]): 10.5 | Ratio [23]: 123 | Median survival time (Mus musculus [24]): 13 | Median survival time (Mus musculus [25]): 12.8 | Mortality (Mus musculus [26]): 0 | Mortality (Mus musculus [27]): 0 | Ratio (Mus musculus [28]): 1 | Median survival time (Mus musculus [29]): 14.3 | Ratio [30]: 224 | Median survival time (Mus musculus [31]): 16 | Ratio [32]: 0 | Change in weight (Mus musculus [33]): -0.8 | Mortality (Mus musculus [34]): 0 | Change in weight (Mus musculus [35]): -1.5 | Ratio (Mus musculus [36]): 138 | Median survival time [37]: 13 | Ratio [38]: 0 | Median survival time [39]: 16.7 | Ratio [40]: 1 | Median survival time (Mus musculus [41]): 13 | Ratio [42]: 54

O=S(=O)(CCl)OCCBr
Ratio [2]: 110 | Change in weight (Mus musculus [5]): -1.5 | Mortality (Mus musculus [7]): 5 | Median survival time (Mus musculus [9]): 11.1 | Median survival time (Mus musculus [12]): 11.1 | Mortality (Mus musculus [13]): 0 | Change in weight (Mus musculus [15]): -0.5 | Median survival time (Mus musculus [16]): 12.7 | Ratio [18]: Toxic | Median survival time (Mus musculus [43]): 11.1 | Mortality (Mus musculus [27]): 0 | Ratio [30]: 114 | Median survival time (Mus musculus [44]): 12.3
